Paper PMC4143156 (Journal of immunology (Baltimore, Md. : 1950), 2008)
Like-named read-outs stand apart in the source and are kept apart here.

Legend:
[1] = molecular target: Water soluble DQ2 (sDQ2), thrombin-cleaved (human); experiment: peptide dissociation followed by MALDI-TOF MS
[2] = molecular target: Water soluble DR3 (sDR3), thrombin-cleaved (human); experiment: peptide dissociation followed by MALDI-TOF MS
[3] = molecular target: HLA-DQ2 (DQA1*0501, DQB1*0201) (Homo sapiens, UniProt P01909+P01920, A45G/A70V/D89A/E106A/E77G/E98D/H199R/L107V/N214S/P84L/P87L/T103K/T109R/T172A/T60S/V78E/V99I/Y58L/Y62S/Y69I/Y79F); conditions: DQ2 affinity purified from B-LCL; ref [3],[4]; cited from earlier work
water soluble DQ2 (sDQ2) = water soluble DQ2 (sDQ2) (Homo sapiens, UniProt P01909+P01920, A45G/A70V/D89A/E106A/E77G/E98D/H199R/L107V/N214S/P84L/P87L/T103K/T109R/T172A/T60S/V78E/V99I/Y58L/Y62S/Y69I/Y79F); assay type: binding; conditions: ratio of t1/2 without DM to t1/2 with 6 μM DM; sDQ2 complexes
water soluble DR3 (sDR3) [4] = molecular target: water soluble DR3 (sDR3) (Homo sapiens, UniProt P01903+P01911, A100K/A102G/A103R/A169T/F55Y/I96L/K41T/L162R/M171V/P40S/Q125H/Q178H/Q39Y/R42S/S66N/T106N/W38E/Y61H); assay type: binding; conditions: ratio of t1/2 without DM to t1/2 with 6 μM DM; sDR3 complex; listed as DR3-CLIP1
Method in brief: (§1)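 Incubated at 37°C, pH 5.0 citrate phosphate, ±6 μM soluble DM, with 35 μM competitor MT 65kDa 3-13; stopped with cold pH 7.2 buffer. Released peptides were quantified by MALDI-TOF MS against added isotopic indicator peptides.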

water soluble DR3 (sDR3) [5] = assay type: binding, human; conditions: pH 5, without DM
Method in brief: as §1

[6] = molecular target: HLA-DQ2 (DQA1*0501, DQB1*0201) (human (endogenous in B-LCL)); experiment: affinity purification with mass spectrometry
[7] = molecular target: HLA-DR3 (DRA1*0101, DRB1*0301) (human (endogenous in B-LCL)); experiment: affinity purification with mass spectrometry
[8] = molecular target: HLA-DQ2 (DQA1*0501, DQB1*0201) (human (endogenous in B-LCL)); experiment: affinity purification with mass spectrometry; remark: listed apart in the source

Molecule: CLIP1 M91A released peptide of sDQ2-CLIP1 M91A
- t1/2 of DM-mediated dissociation (6 μM DM) [1]: 0.7 h
- t1/2 of spontaneous dissociation [1]: 13.1 h

Molecule: CLIP1 M91P released peptide of sDQ2-CLIP1 M91P
- t1/2 of DM-mediated dissociation (6 μM DM) [1]: 8.9 h
- t1/2 of spontaneous dissociation [1]: 93.6 h

Molecule: CLIP1 released peptide of sDQ2-CLIP1 and sDR3-CLIP1
- t1/2 of DM-mediated dissociation (6 μM DM) [2]: 0.25 h
- t1/2 of spontaneous dissociation [2]: 61.5 h
- t1/2 of DM-mediated dissociation (6 μM DM) [1]: 9 h
- t1/2 of spontaneous dissociation [1]: 144 h

Molecule: CLIP2 released peptide of sDQ2-CLIP2
- t1/2 of DM-mediated dissociation (6 μM DM) [1]: 5 h
- t1/2 of spontaneous dissociation [1]: 142 h

Molecule: RDSGMATPLLMQALPM GALGAGSLVPR [CLIP2]
- IC50 values/affinity for DQ2 compared to conventional CLIP (CLIP1) peptides [3]: lower
- DM-mediated increase in dissociation (water soluble DQ2 (sDQ2)): 28x

Molecule: RDSGPVSKARMATPLLMQAGAGSLVPR [CLIP1 M91A]
- DM-mediated increase in dissociation (water soluble DQ2 (sDQ2)): 19x

Molecule: RDSGPVSKMRMATPLLMQAGAGSLVPR [CLIP1]
- DM-mediated increase in dissociation (water soluble DR3 (sDR3) [4]): 246x
- Faster spontaneous release from DR3 compared to CLIP1 and CLIP2 from sDQ2 (water soluble DR3 (sDR3) [5]): 2 fold
- DM-mediated increase in dissociation (water soluble DQ2 (sDQ2)): 16x

Molecule: RDSGPVSKPRMATPLLMQAGAGSLVPR [CLIP1 M91P]
- DM-mediated increase in dissociation (water soluble DQ2 (sDQ2)): 11x

B1: Ii81-101 (peptide)
peptide: LPKPPKPVSKMRMATPLLMQA
- pmol of peptide eluted from 50 μg of affinity-purified class II [6]: 31.5 pmol
- pmol of peptide eluted from 50 μg of affinity-purified class II [7]: 106 pmol
- pmol of peptide eluted from 50 μg of affinity-purified class II [8]: 88.4 pmol

B2: Ii81-104 (peptide)
peptide: LPKPPKPVSKMRMATPLLMQALPM
- pmol of peptide eluted from 50 μg of affinity-purified class II [7]: 42.4 pmol

B3: Ii81-103 (peptide)
peptide: LPKPPKPVSKMRMATPLLMQALP
- pmol of peptide eluted from 50 μg of affinity-purified class II [6]: 79.5 pmol
- pmol of peptide eluted from 50 μg of affinity-purified class II [8]: 71.1 pmol

B4: Ii82-103 (peptide)
peptide: PKPPKPVSKMRMATPLLMQALP
- pmol of peptide eluted from 50 μg of affinity-purified class II [6]: 16.5 pmol
- pmol of peptide eluted from 50 μg of affinity-purified class II [7]: 113 pmol
- pmol of peptide eluted from 50 μg of affinity-purified class II [8]: 36.8 pmol

B5: Ii93-109 (peptide)
peptide: MATPLLMQALPMGALPQ
- pmol of peptide eluted from 50 μg of affinity-purified class II [8]: 3.8 pmol

B6: Ii93-108 (peptide)
peptide: MATPLLMQALPMGALP
- pmol of peptide eluted from 50 μg of affinity-purified class II [6]: 159 pmol
- pmol of peptide eluted from 50 μg of affinity-purified class II [8]: 156 pmol
